Measurements taken from ChEMBL document CHEMBL1795201, “Substituted N-aryl-6-pyrimidinones: a new class of potent, selective, and orally active p38 MAP kinase inhibitors” (Bioorg Med Chem Lett, 2011).
In brackets after ≈: the same amount, converted by molar mass.

Tests used:
[1] = Oral bioavailability in rat at 5 mg/kg administered as suspension; format: ADME, organism-based; conditions: in vivo
In short: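 Rats dosed orally at 5 mpk with compound given as a suspension; bioavailability reported as oral BA (suspension).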

[2] = Metabolic stability in rat liver microsomes at 2 uM after 45 mins by LC-MS analysis in presence of NADPH; format: ADME, Microsome; conditions: read-out: Stability
In short: (§1)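 Test compound at 2 μM incubated with liver microsomes (human or rat), NADPH and buffer at 37 °C for 45 min; samples processed by precipitation, then LC-MS measured percent parent compound remaining.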

[3] = Apparent permeability in human Caco2 cells; format: ADME, cell-based; conditions: Caco-2
[4] = Oral bioavailability in dog at 1 mg/kg; format: ADME, organism-based, Canis lupus familiaris; conditions: in vivo
[5] = Volume of distribution at steady state in rat at 0.2 mg/kg, iv; format: ADME, organism-based; parameters: dose 0.2 mg/kg, route intravenous; conditions: in vivo, read-out: Vdss
[6] = Clearance in dog at 1 mg/kg, iv; format: ADME, organism-based, Canis lupus familiaris; parameters: dose 1 mg/kg, route intravenous; conditions: in vivo
[7] = Oral bioavailability in rat at 0.2 mg/kg; format: ADME, organism-based; conditions: in vivo
[8] = Half life in rat at 0.2 mg/kg, iv; format: ADME, organism-based; parameters: dose 0.2 mg/kg, route intravenous; conditions: in vivo
[9] = Lipophilicity, log P of the compound; format: physicochemical; conditions: octanol/water
[10] = Clearance in rat at 0.2 mg/kg, iv; format: ADME, organism-based; parameters: dose 0.2 mg/kg, route intravenous; conditions: in vivo
[11] = Volume of distribution at steady state in dog at 1 mg/kg, iv; format: ADME, organism-based, Canis lupus familiaris; parameters: dose 1 mg/kg, route intravenous; conditions: in vivo, read-out: Vdss
[12] = Half life in dog at 1 mg/kg, iv; format: ADME, organism-based, Canis lupus familiaris; parameters: dose 1 mg/kg, route intravenous; conditions: in vivo
[13] = Aqueous solubility of the compound in crystalline form at pH 6.5; format: physicochemical; conditions: aqueous medium
In short: (§2)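 Aqueous solubility measured at pH 6.5, expressed in µg/mL.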

[14] = Metabolic stability in human liver microsomes at 2 uM after 45 mins by LC-MS analysis in presence of NADPH; format: ADME, Microsome; conditions: read-out: Stability; in short: as §1
[15] = Aqueous solubility of the compound in amorphous form at pH 6.5; format: physicochemical; in short: as §2
[16] = aqueous medium, read-out: solubility

Row | remaining at 0.75 h, 2 µM [2] [%] | remaining at 0.75 h, 2 µM [14] [%] | solubility [15, 16] [µg/mL] | Structure (SMILES) | other results
1 | 97 | 99 | 51 (≈ 113 µM) | Cc1ccc(C(=O)NCCO)cc1-n1cnc(OCc2ccc(F)cc2F)c(Cl)c1=O | bioavailability [1]: 99%; Papp [3]: 7.99 ×10⁻⁶ cm/s; bioavailability [4]: 67%; Vd [5]: 1.32 L/kg; clearance [6]: 1.59 mL/min/kg; bioavailability [7]: 99%; half-life [8]: 6.5 h; logP [9]: 1.65; clearance [10]: 3.19 mL/min/kg; Vd [11]: 0.986 L/kg; half-life [12]: 8.7 h; solubility [13]: 23 µg/mL (≈ 51.1 µM)
2 | 100 | 100 | 14 (≈ 30.2 µM) | Cc1ccc(C(=O)NCC(N)=O)cc1-n1cnc(OCc2ccc(F)cc2F)c(Cl)c1=O | 
3 | 100 | 97 | 163 (≈ 340 µM) | Cc1ccc(C(=O)NC[C@@H](O)CO)cc1-n1cnc(OCc2ccc(F)cc2F)c(Cl)c1=O | 
4 | 85 | 96 | 94 (≈ 197 µM) | Cc1ccc(C(=O)NC[C@H](C)CO)cc1-n1cnc(OCc2ccc(F)cc2F)c(Cl)c1=O | 
5 | 72 | 77 | 147 (≈ 308 µM) | Cc1ccc(C(=O)N[C@H](C)C(N)=O)cc1-n1cnc(OCc2ccc(F)cc2F)c(Cl)c1=O | 
6 | 99 | 84 | 28 (≈ 65.2 µM) | Cc1ccc(C(=O)NCCO)cc1-n1cnc(OCc2ccc(F)cc2F)c(C)c1=O | 
7 | 92 | 76 | 20 (≈ 45.1 µM) | CCc1c(OCc2ccc(F)cc2F)ncn(-c2cc(C(=O)NCCO)ccc2C)c1=O | 
8 |  |  |  | Cc1ccc(C(=O)NCCO)cc1-n1cnc(OCc2ccc(F)cc2F)c(Br)c1=O | solubility ([15]; buffer): Insoluble
9 |  |  |  | CNC(=O)c1ccc(C)c(-n2c(C)cc(OCc3ccc(F)cc3F)c(Br)c2=O)c1 [PH-797804] | bioavailability [1]: 9.3%; Papp [3]: 15.9 ×10⁻⁶ cm/s; logP [9]: 3.35; solubility [13]: 10 µg/mL (≈ 21 µM)
